Reference: ChEMBL document CHEMBL3414467, “Exploring the 7-oxo-thiazolo[5,4-d]pyrimidine core for the design of new human adenosine A3 receptor antagonists. Synthesis, molecular modeling studies and pharmacological evaluation” (Eur J Med Chem, 2015)

Tests used:
[1] = molecular target: T1, Adenosine receptor A2b (Homo sapiens) (UniProt P29275); test: Antagonist activity against human adenosine A2B receptor expressed in CHO cells assessed as inhibition of NECA-induced cAMP production at 1 uM by scintillation counting method; type: functional, cell-based
T1 sequence (whole entry): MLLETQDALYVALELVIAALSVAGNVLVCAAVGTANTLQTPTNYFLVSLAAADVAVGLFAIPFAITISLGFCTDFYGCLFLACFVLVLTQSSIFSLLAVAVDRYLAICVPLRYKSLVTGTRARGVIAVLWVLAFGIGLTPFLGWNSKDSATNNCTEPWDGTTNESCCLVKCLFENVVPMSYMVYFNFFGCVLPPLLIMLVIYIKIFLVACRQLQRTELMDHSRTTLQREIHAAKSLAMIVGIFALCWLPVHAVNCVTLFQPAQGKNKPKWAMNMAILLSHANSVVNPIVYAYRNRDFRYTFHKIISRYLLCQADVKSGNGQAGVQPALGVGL
Outline: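 hA2B-transfected CHO cells (1 × 10⁶ cells/assay) in buffered saline-glucose medium with 2 IU/mL adenosine deaminase and Ro 20-1724, preincubated 10 min at 37 °C, stimulated with 200 nM NECA; test compounds at 1 μM, reported as percent inhibition. Stopped with cold 6% TCA, ether-extracted; cAMP measured by competition binding with [3H]cAMP and beef adrenal binding protein.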

[2] = molecular target: Adenosine receptor A2a (Homo sapiens) (UniProt P29274); test: Displacement of [3H]ZM241385 from human adenosine A2A receptor expressed in CHO cell membranes at 1 uM incubated for 60 mins by scintillation counting method
Adenosine receptor A2a (Homo sapiens), sequence (P29274 whole entry): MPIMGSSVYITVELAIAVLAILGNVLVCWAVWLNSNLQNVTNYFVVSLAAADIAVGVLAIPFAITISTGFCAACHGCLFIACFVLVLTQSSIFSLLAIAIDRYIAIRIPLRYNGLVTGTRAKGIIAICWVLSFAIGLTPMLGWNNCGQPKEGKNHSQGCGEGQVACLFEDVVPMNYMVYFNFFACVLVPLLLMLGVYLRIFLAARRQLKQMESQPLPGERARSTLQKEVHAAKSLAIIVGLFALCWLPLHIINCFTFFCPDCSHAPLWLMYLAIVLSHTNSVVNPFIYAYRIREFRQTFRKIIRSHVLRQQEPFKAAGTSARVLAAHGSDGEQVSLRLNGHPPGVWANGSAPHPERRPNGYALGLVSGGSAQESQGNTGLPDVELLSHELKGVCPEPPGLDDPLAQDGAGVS
Outline: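 Membranes from hA2A-CHO cells (50 μg protein/assay), deaminase-treated. Incubated with 1 nM [3H]ZM241385 in 50 mM Tris HCl, 10 mM MgCl2, pH 7.4 for 60 min at 4 °C. Nonspecific binding defined with 1 μM ZM241385. Test compounds at 1 μM, reported as percent inhibition. Filter separation; scintillation counting.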

[3] = molecular target: T2, Adenosine receptor A1 (Homo sapiens) (UniProt P30542); test: Displacement of [3H]DPCPX from human adenosine A1 receptor expressed in CHO cell membranes at 1 uM incubated for 120 mins by scintillation counting method
T2 sequence (whole entry): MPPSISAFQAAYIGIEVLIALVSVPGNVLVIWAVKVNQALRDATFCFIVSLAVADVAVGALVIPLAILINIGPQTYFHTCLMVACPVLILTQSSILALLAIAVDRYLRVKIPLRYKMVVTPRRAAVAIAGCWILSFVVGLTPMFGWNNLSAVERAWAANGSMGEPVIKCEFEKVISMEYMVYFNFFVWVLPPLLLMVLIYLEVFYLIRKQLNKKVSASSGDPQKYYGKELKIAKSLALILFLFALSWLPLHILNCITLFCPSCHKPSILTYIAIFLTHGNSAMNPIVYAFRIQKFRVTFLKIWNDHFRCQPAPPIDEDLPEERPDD
Outline: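 Membranes from hA1-CHO cells (50 μg protein/assay), pretreated with adenosine deaminase 2 IU/mL, 30 min at 37 °C. Incubated with 1 nM [3H]DPCPX in 50 mM Tris HCl pH 7.4 for 120 min at 25 °C. Nonspecific binding defined with 1 μM DPCPX. Test compounds at 1 μM, reported as percent inhibition. Separation by GF/B filtration; read by scintillation counting.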

[4] = molecular target: T3, Adenosine receptor A3 (Homo sapiens) (UniProt P0DMS8); test: Displacement of [125I]AB-MECA from human adenosine A3 receptor expressed in CHO cell membranes at 1 uM incubated for 120 mins by scintillation counting method
T3 sequence (whole entry): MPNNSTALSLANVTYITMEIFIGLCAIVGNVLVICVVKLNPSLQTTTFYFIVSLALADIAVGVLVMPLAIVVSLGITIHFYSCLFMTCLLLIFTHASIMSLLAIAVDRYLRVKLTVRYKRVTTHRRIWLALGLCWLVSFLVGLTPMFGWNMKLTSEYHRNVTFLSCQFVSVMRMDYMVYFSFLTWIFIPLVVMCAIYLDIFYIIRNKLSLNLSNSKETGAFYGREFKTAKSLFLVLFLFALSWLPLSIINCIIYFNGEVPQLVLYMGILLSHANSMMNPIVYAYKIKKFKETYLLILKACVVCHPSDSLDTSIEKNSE
Outline: (§1)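 Membranes from hA3-CHO cells (50 μg protein/assay), pretreated with 2 IU/mL adenosine deaminase. Incubated with 0.5 nM [125I]AB-MECA in 50 mM Tris HCl, 10 mM MgCl2, 1 mM EDTA, pH 7.4, with six to eight compound concentrations; percent inhibition taken at 1 μM. Ki from IC50 by Cheng–Prusoff, means of four assays in duplicate.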

Adenosine receptor A3 [5] = molecular target: T4, Adenosine receptor A3 (Homo sapiens, UniProt P0DMS8); test: Displacement of [125I]AB-MECA from human adenosine A3 receptor expressed in CHO cell membranes incubated for 120 mins by scintillation counting method; outline: as §1
T4 sequence (P0DMS8 whole entry): T3 sequence (whole entry)

Adenosine receptor A3 [6] = molecular target: T4, Adenosine receptor A3; test: Antagonist activity against human adenosine A3 receptor expressed in CHO cells assessed as blockade of Cl-IB-MECA-induced inhibition of forskolin-induced cAMP production by scintillation counting method; type: functional, cell-based
Outline: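 hA3-transfected CHO cells (1 × 10⁶ cells/assay) in buffered medium pH 7.4 with 2 IU/mL adenosine deaminase and Ro 20-1724, preincubated 10 min at 37 °C; antagonists tested against 100 nM Cl-IB-MECA. Stopped with cold TCA; cAMP measured by [3H]cAMP competition binding with adrenal binding protein. IC50 from sigmoid nonlinear regression, mean of four experiments.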

Row | inhibition [1] | inhibition [2] | inhibition [3] | inhibition [4] | Ki (Adenosine receptor A3 [5]) | IC50 (Adenosine receptor A3 [6]) | SMILES
1 | 1% | 21% | 44% | 48% | – | – | Cc1nc2sc(Nc3cccc(Cl)c3)nc2c(=O)[nH]1
2 | 3% | 1% | 10% | – | 38 nM | – | COc1ccc(-c2nc3c(=O)[nH]c(C)nc3s2)cc1
3 | 1% | 1% | 11% | – | 85 nM | 221 nM | Cc1nc2sc(-c3ccccc3)nc2c(=O)[nH]1
4 | 1% | 3% | 2% | 45% | – | – | CCOc1nc(C)nc2sc(Nc3ccccc3)nc12
5 | 1% | 25% | 3% | – | 110 nM | – | CCOc1nc(C)nc2sc(Nc3cccc(OC)c3)nc12
6 | 1% | 31% | 1% | – | 384 nM | – | Cc1cccc(-c2nc3c(=O)[nH]c(C)nc3s2)c1
7 | 1% | 1% | 1% | 33% | – | – | Cc1nc2sc(-c3cccnc3)nc2c(=O)[nH]1
8 | 1% | 1% | 1% | 15% | – | – | Cc1nc2sc(-c3ccc(O)cc3)nc2c(=O)[nH]1
9 | 3% | 2% | 17% | – | 33 nM | – | Cc1ccc(-c2nc3c(=O)[nH]c(C)nc3s2)cc1
10 | 1% | 14% | 24% | 45% | – | – | Cc1nc2sc(Nc3ccccc3)nc2c(=O)[nH]1
11 | 1% | 1% | 4% | – | 248 nM | – | Cc1nc2sc(-c3cccs3)nc2c(=O)[nH]1
12 | 1% | 1% | 1% | 1% | – | – | Cc1nc2sc(-c3ccc(C(=O)O)cc3)nc2c(=O)[nH]1
13 | 1% | 10% | 24% | – | 826 nM | – | Cc1nc2sc(-c3cccc(Cl)c3)nc2c(=O)[nH]1
14 | 1% | 1% | 1% | 15% | – | – | Cc1nc2sc(-c3ccncc3)nc2c(=O)[nH]1
15 | 1% | 18% | 20% | 47% | – | – | Cc1ccc(Nc2nc3c(=O)[nH]c(C)nc3s2)cc1
16 | 1% | 1% | 1% | – | 109 nM | – | Cc1nc2sc(-c3cccc(F)c3)nc2c(=O)[nH]1
17 | 3% | 9% | 1% | – | 227 nM | – | Cc1nc2sc(-n3cccc3)nc2c(=O)[nH]1

Row | inhibition [1] | inhibition [2] | inhibition [3] | inhibition [4] | Ki (Adenosine receptor A3 [5]) | IC50 (Adenosine receptor A3 [6]) | SMILES
18 | 1% | 1% | 8% | – | 113 nM | – | COc1cccc(Nc2nc3c(=O)[nH]c(C)nc3s2)c1
19 | 1% | 1% | 1% | 36% | – | – | COc1ccc(Nc2nc3c(=O)[nH]c(C)nc3s2)cc1
20 | 1% | 16% | 30% | 25% | – | – | Cc1nc2sc(Nc3ccc(Cl)c(Cl)c3)nc2c(=O)[nH]1
21 | 1% | 1% | 11% | – | 427 nM | – | Cc1nc2sc(Cc3ccccc3)nc2c(=O)[nH]1
22 | 1% | 9% | 6% | 10% | – | – | CCOc1nc(C)nc2sc(-c3ccc(Cl)cc3)nc12
23 | 2% | 1% | 37% | 20% | – | – | Cc1nc2sc(-c3ccco3)nc2c(=O)[nH]1
24 | 1% | 37% | 1% | 32% | – | – | Cc1nc2sc(-c3ccc(C(F)(F)F)cc3)nc2c(=O)[nH]1
25 | 4% | 12% | 1% | 28% | – | – | COc1cccc(-c2nc3c(=O)[nH]c(C)nc3s2)c1
26 | 17% | 15% | 1% | 15% | – | – | Cc1nc2sc(-c3cccc(C(F)(F)F)c3)nc2c(=O)[nH]1
27 | 1% | 1% | 1% | – | 18 nM | 42 nM | Cc1nc2sc(-c3ccc(Cl)cc3)nc2c(=O)[nH]1
28 | 1% | 1% | 1% | 8% | – | – | Cc1nc2sc(-n3ccnc3)nc2c(=O)[nH]1
29 | 1% | 8% | 12% | – | 450 nM | – | Cc1cccc(Nc2nc3c(=O)[nH]c(C)nc3s2)c1
30 | 1% | 1% | 11% | 6% | – | – | CCOc1nc(C)nc2sc(-c3ccccc3)nc12
31 | 1% | 1% | 1% | 5% | – | – | CCOc1nc(C)nc2sc(-c3ccc(C)cc3)nc12
32 | 17% | 15% | 1% | – | 107 nM | – | Cc1nc2sc(-c3ccc(F)cc3)nc2c(=O)[nH]1
33 | 1% | 18% | 33% | 49% | – | – | Cc1nc2sc(Nc3ccc(Cl)cc3)nc2c(=O)[nH]1
